Bioassay records: PubChem, several laboratories
Shown are actives, neighbours in structure and some others; about 3.3% of the full set was active somewhere.
ABCB6 inh 2: ABCB6 transporter inhibitors, primary screen, K562-ABCB6 cells, flow cytometry, MLPCN library; hit rate 0.19% among 360,000; AID 602162, 2011; ATP-binding cassette sub-family B member 6 (Homo sapiens), Q9NP58; fluorescence ratio to DMSO, % at 10 µM; K562-ABCB6 porphyrin accumulation, 1 h; active compounds read low;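 active = fluorescence ratio to DMSO below 75%, the collection mean minus 3 SD; inconclusive = too few cells collected in the well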;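 also: signal is porphyrin accumulated inside mitochondria; 100% equals median channel fluorescence of DMSO control wells; lower ratio means ABCB6 inhibition with less porphyrin fluorescence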
ATG4B inhibitor: ATG4B protease inhibitors, primary screen, biochemical, fluorescence, uHTS | hit rate 0.51% among 340,000 | inhibition, % at 8.33 µM | Cysteine protease ATG4B (Homo sapiens), Q9Y4P1 | ATG4B cleavage of LC3-PLA2, NBD-HPC fluorescence, 1 h; in the data active = inhibition above about 40%
NRP1-CendR mod: modulators of CendR peptide binding to NRP-1, primary screen, biochemical, fluorescence polarization, uHTS. inhibition, % at 25 µM. AID 602438, 2012. FAM-RPARPAR peptide binding to NRP-1. hit rate 0.85% among 360,000. Neuropilin-1 (Homo sapiens), O14786;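 active = inhibition or corrected inhibition above about 18%, plus a signal ratio from 0.5 to 1.5, limit read from the data, passing the limit was not always enough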
Granule exo inh: LAMP-1 surface exposure blockers, TALL-104 cells – cell-based, flow cytometry, MLPCN library, primary screen | hit rate 0.66% among 360,000 | inhibition, % at 10 µM | TALL-104 LAMP-1 surface exposure; cells stimulated with thapsigargin and PMA;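 active = inhibition above about 55%, limit read from the data; inconclusive = no clear call, values can overlap the other calls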
Myeloid diff MLP: induction of myeloid progenitor differentiation, primary screen, cell-based, flow cytometry, MLPCN library. ER-HoxA9 myeloid progenitors, lysozyme-GFP differentiation. calls only at 10 µM. hit rate 1% among 360,000;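 active = normalized GFP-positive differentiation at or above the plate's own cutoff, the solvent-only control mean plus 3 SD; inconclusive = no clear call, values can overlap the other calls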;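 also: cells exposed to compound for four days before flow analysis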
Arr AP2 block: inhibitors of beta-arrestin/AP2 binding, primary screen, biochemical, GPCR trafficking, flow cytometry | beta-arrestin 1 C-terminal peptide binding to AP2 beta2-adaptin appendage (human) | FITC-arrestin peptide / GST-AP2 beads; AP2 beta2 appendage carries R879A mutation | inhibition, % at 10 µM | hit rate 0.31% among 340,000 | AID 504490, 2011;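 active = inhibition above a set limit, near 3 SD of compounds lacking own fluorescence, cut at about 54% in these data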;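 also: plate controls were DMSO wells for no effect and 5 µM unlabelled arrestin peptide for full effect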
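System: GST-AP2 R879A glutathione beads | Also added: FITC-arrestin peptide, 50 nM | Times: 12 min plus 1 h, RT | Signal: Bead flow cytometry, FITC channel | Buffer or medium: PBS with 0.05% Tween 20 and 0.1% BSA | Read-out basis: Percent drop in bead-associated FITC signal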
The depositor's hits bear a star; i = inactive; ? = inconclusive; nt = no result shown; + = active, no number; ! = repeats disagree.

SMILES | ABCB6 inh 2 | ATG4B inhibitor | NRP1-CendR mod | Granule exo inh | Myeloid diff MLP | Arr AP2 block
CC(=O)CSc1nnc(-c2ccc(S(=O)(=O)N3CCCC3)cc2)n1C | 95 | -5 | 25* | 3 | i | 17
COc1ccc(C(CNC(=O)COc2ccc(F)cc2Cl)N2CCOCC2)cc1 (stereo unspecified) | 99 | -3 | -12 | -6 | i | 28
Cc1ccc(CNC(=O)CN(c2ccc(C)cc2)S(=O)(=O)c2c(C)n[nH]c2C)cc1 | 101 | -9 | 2 | 2 | i | -6
CSc1nsc2nc(=O)c(/C=C3\C(C)=Nc4ccc(C)cc43)c(N)n12 | 121 | 9 | -18 | 78* | i | 10
CC1SC2(NC1=O)C1CC3CC(C1)CC2C3 (stereo unspecified) | 95 | 2 | -2 | -2 | i | 16
O=C(COc1ccc(Br)cc1CO)Nc1ccc(S(=O)(=O)N2CCCCC2)cc1 | 94 | -10 | 25* | -2 | i | -18
O=C(/C=C/[C@H]1O[C@@H](n2ccc(=O)[nH]c2=O)[C@H](O)[C@@H]1O)NCc1cccs1 | 95 | nt | 0 | 0 | i | nt
C=CCn1nnnc1SCC(=O)Nc1cccc(C(F)(F)F)c1 | 105 | -2 | 1 | -9 | + | 45
C=CCn1c(Sc2ncc([N+](=O)[O-])s2)n[nH]c1=O | 97 | 2 | 11 | 58* | ? | 14
CC(C)(C)c1nnc(NS(=O)(=O)c2cc(Cl)ccc2Cl)s1 | 106 | 0 | -12 | 2 | i | 32
COc1cnc(-c2ccccn2)nc1N(C)C | 95 | 1 | 3 | 1 | + | -5
CNC(=O)CCCN1C(=O)c2ccccc2Sc2ncccc21 | 94 | -3 | 6 | -7 | i | 9
O=c1[nH]c2ccccc2nc1-c1nnnn1C1CCCC1 | 96 | nt | -5 | -3 | i | nt
CCOc1ccc(NC(=O)CNc2cccc(S(=O)(=O)N3CCCCCC3)c2)cc1OCC | 91 | -12 | 18 | -12 | i | -3
COc1ccc(C)cc1NC(=O)C1CCN(S(=O)(=O)c2ccc3c(c2)C(C)(C)C(=O)N3C)CC1 | 99 | -9 | -9 | -3 | i | 5
Cc1onc(-c2ccccc2)c1C(=O)NNC(=S)NC(=O)/C=C/c1ccccc1 | 74* | -5 | 13 | -4 | i | -4
COc1ccc(Oc2cn[nH]c2-c2ccc(O)cc2O)cc1 | 101 | 2 | 4 | -4 | i | 19
O=C(Nc1ccncc1)c1cccc(S(=O)(=O)N2CCc3ccccc32)c1 | 100 | -10 | 2 | 1 | + | 7
C/C(CC(=O)Nc1ccc2c(c1)OCCO2)=N\NC(=O)COc1cccc(C)c1 | 96 | -8 | 9 | 1 | + | 25
Cc1cc(/C=C2/SC(=S)N(c3ccc([N+](=O)[O-])cc3)C2=O)c(C)n1-c1cccnc1 | 124 | 2 | -30 | 58* | i | 25
COc1cccc(-c2cc3onc(-c4ccccc4)c3c(=O)n2C)c1 | 94 | -10 | 18* | -3 | i | -6
CC(=O)Oc1ccc(OC(C)=O)c2c1CC1(C)OC1(C)C2 (stereo unspecified) | 98 | nt | 6 | 3 | i | nt
Cc1[nH]c(C)c(S(=O)(=O)N2CCN(c3ccccc3)CC2)c1C(=O)N1CCCCC1 | 99 | -3 | 5 | -2 | i | 4
CC(=O)c1c(C)n(-c2ccc(Cl)cc2)c2ccc(O)cc12 | 97 | -1 | 3 | -14 | i | -12
Cc1nn(Cc2cccc(C(=O)O)c2)c(C)c1[N+](=O)[O-] | 95 | -7 | -11 | 1 | i | 4
O=C1c2ccccc2-n2c1nc1ccccc1c2=O | 111 | -27 | -13 | -4 | + | 5
